Test results: ChEMBL document CHEMBL5512625, “Design, synthesis, and biological evaluation of first-in-class indomethacin-based PROTACs degrading SARS-CoV-2 main protease and with broad-spectrum antiviral activity” (Eur J Med Chem, 2024)
In brackets after ≈: the same amount, converted by molar mass. Activity calls are given as the source filed them. The rule behind the calls is not given here.

Key:
[1] = Cytotoxicity against African green monkey Vero cells assessed as reduction in cell viability incubated for 72 hrs by MTT assay; assay type: toxicity, cell-based; settings: chlorocebus sabaeus
[2] = Cytotoxicity against human MRC5 cells assessed as reduction in cell viability incubated for 72 hrs by MTT assay; assay type: toxicity, cell-based
[3] = Kinetic solubility in universal buffer incubated for 90 mins by microplate shaker method; assay type: physicochemical; settings: for solubility kinetic at 1.5 h: universal buffer, read-out: Kinetic_solubility; for Kinetic_solubility: buffer, 1.5 h, BLD = below limit of detection
Summary of the method: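 Universal buffer (45 mM each ethanolamine, NaH2PO4 and sodium acetate) at pH 7.4; compound at 100 µM final, 5% DMSO. Shaken 90 min at 25 °C, vacuum-filtered, filtrate diluted with ACN/DMSO. UV absorbance at λmax quantified against an external calibration curve (3.13–100 µM); result corrected by ×1.25.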

SARS-CoV-2 [4] = test: Antiviral activity against SARS CoV-2 NL/2020 infected in African green monkey Vero E6 cells incubated for 3 days by plaque reduction assay; assay type: functional, organism-based; settings: Severe acute respiratory syndrome coronavirus 2, NL/2020, Vero C1008, 72 h
SARS-CoV-2 [5] = test: Antiviral activity against SARS CoV-2 infected in African green monkey Vero E6 cells assessed as reduction in viral replication by plaque reduction assay; assay type: functional, organism-based; settings: Severe acute respiratory syndrome coronavirus 2
MRC5 [6] = test: Downregulation of PGES-2 level in human MRC5 cells infected with HCoV-229E at 25 uM pre-infected for 90 mins followed by removal of viral inoculum and subsequent addition of compound measured after 24 hrs post-infection; assay type: functional, cell-based; settings: time 1350.0 min
HEK-293T = test: Downregulation of PGES-2 level in HEK293T cells at 25 uM incubated for 2 to 8 hrs by Western blot analysis; assay type: functional, cell-based; settings: Homo sapiens, time 2-8 hrs
Summary of the method: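 Uninfected 293T cells treated at 25 µM or with 0.1% DMSO and harvested at several times after treatment. Western blot with anti-PGES-2 antibody; β-actin as loading control.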

Vero C1008 [7] = test: Downregulation of PGES-2 level in African green monkey Vero E6 cells infected with SARS CoV-2 at 25 uM pre-infected for 90 mins followed by removal of viral inoculum and subsequent addition of compound measured after 24 hrs post-infection; assay type: functional, cell-based; settings: Chlorocebus sabaeus, time 1350.0 min
MRC5 [8] = test: Downregulation of PGES-2 level in human MRC5 cells infected with HCoV-OC43 at 25 uM pre-infected for 90 mins followed by removal of viral inoculum and subsequent addition of compound measured after 48 hrs post-infection; assay type: functional, cell-based; settings: time 2790.0 min
Summary of the method: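 MRC-5 cells infected with HCoV-OC43 for 90 min at 37 °C; inoculum removed, then treated at 25 µM or with 0.1% DMSO. Whole-cell lysates collected 48 h p.i. and blotted for PGES-2, normalised to β-actin.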

Human coronavirus 229E = test: Antiviral activity against HCoV-229E infected in human MRC5 cells incubated for 3 days by plaque reduction assay; assay type: functional, organism-based; settings: MRC5, 72 h
Human coronavirus OC43 = test: Antiviral activity against HCoV-OC43 infected in human MRC5 cells incubated for 3 days by plaque reduction assay; assay type: functional, organism-based; settings: Betacoronavirus 1, MRC5, 72 h
[9] = target: Replicase polyprotein 1ab (Severe acute respiratory syndrome coronavirus 2, UniProt P0DTD1); test: Binding affinity to NT650-labeled recombinant SARS CoV-2 MPro assessed as protein stability by measuring dissociation constant by MST analysis
[10] = Metabolic stability in human liver microsomes assessed as half life measured upto 60 mins by LC/MS-MS analysis; assay type: ADME, Microsome
Summary of the method: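 Compound at 10 µM (0.1% DMSO) pre-incubated 5 min at 37 °C with human liver microsomes (0.5 mg/mL, 10-donor pool) in 0.1 M phosphate pH 7.4. Reaction started with 1 mM NADPH. Samples at 0, 5, 15, 30 and 60 min, quenched in cold acetonitrile with labetalol, analysed by LC-MS/MS; n=3.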

[11] = Chemical stability of compound in DMEM at pH 7.4 assessed as compound remaining at 1 uM measured after 24 hrs by LC-MS analysis; assay type: physicochemical; settings: read-out: Stability
Summary of the method: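 Compound at 1 and 10 µM (0.1% DMSO) incubated at 37 °C in DMEM pH 7.4 with 10% FBS and penicillin/streptomycin. Samples at 0 and 24 h, quenched in cold acetonitrile with labetalol internal standard, analysed by LC-MS/MS; duplicates.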

SARS-CoV-2 [12] = test: Antiviral activity against SARS CoV-2 NL/2020; assay type: functional, organism-based; settings: Severe acute respiratory syndrome coronavirus 2, NL/2020
[13] = Cytotoxicity against African green monkey Vero cells; assay type: toxicity, cell-based; settings: chlorocebus sabaeus
Vero C1008 [14] = test: Cytotoxicity against African green monkey Vero E6 cells assessed as reduction in cell viability incubated for 72 hrs by Alamar blue assay; assay type: toxicity, cell-based; settings: chlorocebus sabaeus, vero c1008, 72 h
SARS-CoV-2 [15] = test: Antiviral activity against SARS CoV-2 infected in human Calu-3 cells measured after 36 hrs; assay type: functional, organism-based; settings: Severe acute respiratory syndrome coronavirus 2, Calu-3, 36 h
[16] = target: von Hippel-Lindau disease tumor suppressor-SARS-Cov-2 polyprotein (Severe acute respiratory syndrome coronavirus 2, UniProt P40337+P0DTD1); test: PROTAC activity at human VHL/virus-expressed MPro in human Calu-3 cells infected with SARS CoV-2 assessed as protein degradation incubated for 48 hrs by Western blot analysis; assay type: cell-based
Chain of von Hippel-Lindau disease tumor suppressor-SARS-Cov-2 polyprotein (P40337 whole entry, other chains not shown): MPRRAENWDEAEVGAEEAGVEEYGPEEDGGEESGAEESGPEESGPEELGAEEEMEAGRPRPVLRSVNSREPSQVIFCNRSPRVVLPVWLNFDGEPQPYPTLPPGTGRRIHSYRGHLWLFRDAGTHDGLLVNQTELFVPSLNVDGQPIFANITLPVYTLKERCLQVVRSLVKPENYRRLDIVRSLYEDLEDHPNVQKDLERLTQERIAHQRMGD

[17] = Cytotoxicity against human Calu-3 cells incubated for 72 hrs by MTT assay; assay type: toxicity, cell-based

**Q.** Which results are given for `COc1ccc2c(c1)c(CC(=O)N1CCN(CCOCCOCC(=O)N[C@H](C(=O)N3C[C@H](O)C[C@H]3C(=O)N[C@@H](C)c3ccc(-c4scnc4C)cc3)C(C)(C)C)CC1)c(C)n2C(=O)c1ccc(Cl)cc1`?
**A.** CC50 at 72 h [1]: > 125 µM; CC50 at 72 h [2]: 22 µM; solubility kinetic at 1.5 h [3]: 7.7 µM (≈ 7.69 µg/mL); EC50 (SARS-CoV-2 [4]): > 25 µM

**Q.** For `COc1ccc2c(c1)c(CC(=O)N1CCN(CCC(=O)N[C@H](C(=O)N3C[C@H](O)C[C@H]3C(=O)N[C@@H](C)c3ccc(-c4scnc4C)cc3)C(C)(C)C)CC1)c(C)n2C(=O)c1ccc(Cl)cc1`, which CC50 at 72 h [1] is on record?
**A.** > 125 µM

**Q.** And the CC50 at 72 h [2]?
**A.** 13.5 µM

**Q.** And the Kinetic_solubility [3]?
**A.** Bld

**Q.** And the EC50 (SARS-CoV-2 [4])?
**A.** > 25 µM

**Q.** For `COc1ccc2c(c1)c(CC(=O)NCCCCCCNc1cc3c(cc1F)C(=O)N(C1CCC(=O)NC1=O)C3=O)c(C)n2C(=O)c1ccc(Cl)cc1` (stereo not drawn), which CC50 at 72 h [1] is on record?
**A.** > 125 µM

**Q.** And the EC50 (SARS-CoV-2 [4])?
**A.** > 25 µM

**Q.** With `COc1ccc2c(c1)c(CC(=O)NCCN1CCN(C(=O)CCC(=O)N[C@H](C(=O)N3C[C@@H](O)C[C@H]3C(=O)N[C@@H](C)c3ccc(-c4scnc4C)cc3)C(C)(C)C)CC1)c(C)n2C(=O)c1ccc(Cl)cc1` as the molecule, how does the Activity (SARS-CoV-2 [5]) read?
**A.** inactive

**Q.** With `COc1ccc2c(c1)c(CC(=O)N1CCN(CCCCCC(=O)N[C@H](C(=O)N3C[C@H](O)C[C@H]3C(=O)N[C@@H](C)c3ccc(-c4scnc4C)cc3)C(C)(C)C)CC1)c(C)n2C(=O)c1ccc(Cl)cc1` as the molecule, how does the CC50 at 72 h [1] read?
**A.** > 125 µM

**Q.** And the CC50 at 72 h [2]?
**A.** 20 µM

**Q.** And the Kinetic_solubility [3]?
**A.** Bld

**Q.** And the EC50 (SARS-CoV-2 [4])?
**A.** > 25 µM

**Q.** For `COc1ccc2c(c1)c(CC(=O)NCCCCCCC(=O)N[C@H](C(=O)N1C[C@H](O)C[C@H]1C(=O)N[C@@H](C)c1ccc(-c3scnc3C)cc1)C(C)(C)C)c(C)n2C(=O)c1ccc(Cl)cc1`, which CC50 at 72 h [1] is on record?
**A.** > 200 µM

**Q.** And the CC50 at 72 h [2]?
**A.** > 250 µM

**Q.** And the Activity (MRC5 [6])?
**A.** inactive

**Q.** What about the Kinetic_solubility [3] of the same molecule?
**A.** Bld

**Q.** What about the Activity (HEK-293T) of the same molecule?
**A.** inactive

**Q.** And the Activity (Vero C1008 [7])?
**A.** inactive

**Q.** What about the Activity (MRC5 [8]) of the same molecule?
**A.** inactive

**Q.** With `COc1ccc2c(c1)c(CC(=O)NCCCCCCCCCCNc1cc3c(cc1F)C(=O)N(C1CCC(=O)NC1=O)C3=O)c(C)n2C(=O)c1ccc(Cl)cc1` (stereo not drawn) as the molecule, how does the CC50 at 72 h [1] read?
**A.** > 125 µM

**Q.** And the EC50 (SARS-CoV-2 [4])?
**A.** > 25 µM

**Q.** Which CC50 at 72 h [1] does the source give for `COc1ccc2c(c1)c(CC(=O)NCCCN1CCN(CCCNC(=O)CCC(=O)N[C@H](C(=O)N3C[C@H](O)C[C@H]3C(=O)N[C@@H](C)c3ccc(-c4scnc4C)cc3)C(C)(C)C)CC1)c(C)n2C(=O)c1ccc(Cl)cc1` here?
**A.** > 125 µM

**Q.** And the EC50 (Human coronavirus 229E)?
**A.** > 25 µM

**Q.** What about the CC50 at 72 h [2] of the same molecule?
**A.** > 125 µM

**Q.** And the solubility kinetic at 1.5 h [3]?
**A.** 9.4 µM (≈ 10 µg/mL)

**Q.** What about the EC50 (SARS-CoV-2 [4]) of the same molecule?
**A.** > 25 µM

**Q.** And the EC50 (Human coronavirus OC43)?
**A.** 16 µM

**Q.** What does the source list for `COc1ccc2c(c1)c(CC(=O)NCCCCNc1cc3c(cc1F)C(=O)N(C1CCC(=O)NC1=O)C3=O)c(C)n2C(=O)c1ccc(Cl)cc1` (stereo not drawn)?
**A.** CC50 at 72 h [1]: > 125 µM; EC50 (SARS-CoV-2 [4]): > 25 µM

**Q.** Which Kd [9] does the source give for `COc1ccc2c(c1)c(CC(=O)O)c(C)n2C(=O)c1ccc(Cl)cc1` [INDOMETHACIN] here?
**A.** 129 µM

**Q.** With `COc1ccc2c(c1)c(CC(=O)NCCN1CCN(C(=O)CCC(=O)N[C@H](C(=O)N3C[C@H](O)C[C@H]3C(=O)N[C@@H](C)c3ccc(-c4scnc4C)cc3)C(C)(C)C)CC1)c(C)n2C(=O)c1ccc(Cl)cc1` as the molecule, how does the CC50 at 72 h [1] read?
**A.** > 250 µM

**Q.** What about the Activity (MRC5 [6]) of the same molecule?
**A.** inactive

**Q.** And the half-life [10]?
**A.** > 1 h

**Q.** And the solubility kinetic at 1.5 h [3]?
**A.** 6 µM (≈ 5.97 µg/mL)

**Q.** And the Activity (HEK-293T)?
**A.** inactive

**Q.** And the Activity (Vero C1008 [7])?
**A.** inactive

**Q.** And the Activity (MRC5 [8])?
**A.** inactive

**Q.** What about the remaining at 24 h, 1 µM [11] of the same molecule?
**A.** > 70%

**Q.** Which results are given for `CC(C)(C)NC(=O)N[C@H](C(=O)N1C[C@H]2[C@@H]([C@H]1C(=O)NC(CC1CCC1)C(=O)C(N)=O)C2(C)C)C(C)(C)C` (stereo partly drawn) [BOCEPREVIR]?
**A.** EC50 (SARS-CoV-2 [12]): 22 µM; CC50 [13]: > 500 µM

**Q.** For `COc1ccc2c(c1)c(CC(=O)NCCN1CCN(CCOCCOCC(=O)N[C@H](C(=O)N3C[C@H](O)C[C@H]3C(=O)N[C@@H](C)c3ccc(-c4scnc4C)cc3)C(C)(C)C)CC1)c(C)n2C(=O)c1ccc(Cl)cc1`, which CC50 at 72 h [1] is on record?
**A.** > 125 µM

**Q.** What about the CC50 at 72 h [2] of the same molecule?
**A.** 12.3 µM

**Q.** What about the solubility kinetic at 1.5 h [3] of the same molecule?
**A.** 26 µM (≈ 27.1 µg/mL)

**Q.** And the EC50 (SARS-CoV-2 [4])?
**A.** > 25 µM

**Q.** For `COc1ccc2c(c1)c(CC(=O)N1CCN(CC(=O)N[C@H](C(=O)N3C[C@@H](O)C[C@H]3C(=O)N[C@@H](C)c3ccc(-c4scnc4C)cc3)C(C)(C)C)CC1)c(C)n2C(=O)c1ccc(Cl)cc1`, which Activity (Vero C1008 [14]) is on record?
**A.** Toxic

**Q.** What does the source list for `COc1ccc2c(c1)c(CC(=O)N1CCN(CC(=O)N[C@H](C(=O)N3C[C@H](O)C[C@H]3C(=O)N[C@@H](C)c3ccc(-c4scnc4C)cc3)C(C)(C)C)CC1)c(C)n2C(=O)c1ccc(Cl)cc1`?
**A.** CC50 at 72 h [1]: > 125 µM; EC50 (Human coronavirus 229E): 6.5 µM; CC50 at 72 h [2]: > 125 µM; Activity (MRC5 [6]): inactive; half-life [10]: > 1 h; Kinetic_solubility [3]: Bld; EC50 (SARS-CoV-2 [15]): 0.89 µM; Activity (HEK-293T): inactive; Activity (Vero C1008 [7]): inactive; DC50 [16]: 1.34 µM; Activity (MRC5 [8]): inactive; EC50 (SARS-CoV-2 [4]): 10.8 µM; remaining at 24 h, 1 µM [11]: > 70%; EC50 (Human coronavirus OC43): 1.6 µM; CC50 at 72 h [17]: > 125 µM
